ChEMBL document CHEMBL5223168, “Using Imidazo[2,1-b][1,3,4]thiadiazol Skeleton to Design and Synthesize Novel MNK Inhibitors” (ACS Med Chem Lett, 2023)
Active and inactive are the calls of the source. The rule behind the calls is not given here.

Columns and labels:
[1] = target: MAP kinase-interacting serine/threonine-protein kinase 1 (Homo sapiens, UniProt Q9BUB5); experiment: Inhibition of MNK1 (unknown origin) incubated for 60 mins using CREB as substrate in presence of ATP by LANCE Ultra kinase assay
Sequence of MAP kinase-interacting serine/threonine-protein kinase 1 (Q9BUB5 whole entry): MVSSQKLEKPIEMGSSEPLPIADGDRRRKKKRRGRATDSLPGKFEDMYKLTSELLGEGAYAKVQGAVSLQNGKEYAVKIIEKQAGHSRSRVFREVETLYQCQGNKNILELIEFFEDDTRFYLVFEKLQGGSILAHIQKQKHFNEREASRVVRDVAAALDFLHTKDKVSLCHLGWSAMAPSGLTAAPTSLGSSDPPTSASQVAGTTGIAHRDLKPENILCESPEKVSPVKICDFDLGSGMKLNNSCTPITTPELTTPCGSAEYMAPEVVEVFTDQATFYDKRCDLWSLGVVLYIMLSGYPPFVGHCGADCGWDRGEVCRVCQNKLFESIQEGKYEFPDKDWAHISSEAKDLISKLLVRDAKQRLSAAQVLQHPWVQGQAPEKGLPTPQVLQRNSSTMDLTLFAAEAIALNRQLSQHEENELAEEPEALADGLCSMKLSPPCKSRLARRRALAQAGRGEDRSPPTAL

[2] = target: MAP kinase-interacting serine/threonine-protein kinase 2 (Homo sapiens, UniProt Q9HBH9); experiment: Inhibition of MNK2 (unknown origin) incubated for 60 mins using CREB as substrate in presence of ATP by LANCE Ultra kinase assay
Sequence of MAP kinase-interacting serine/threonine-protein kinase 2 (Q9HBH9 whole entry): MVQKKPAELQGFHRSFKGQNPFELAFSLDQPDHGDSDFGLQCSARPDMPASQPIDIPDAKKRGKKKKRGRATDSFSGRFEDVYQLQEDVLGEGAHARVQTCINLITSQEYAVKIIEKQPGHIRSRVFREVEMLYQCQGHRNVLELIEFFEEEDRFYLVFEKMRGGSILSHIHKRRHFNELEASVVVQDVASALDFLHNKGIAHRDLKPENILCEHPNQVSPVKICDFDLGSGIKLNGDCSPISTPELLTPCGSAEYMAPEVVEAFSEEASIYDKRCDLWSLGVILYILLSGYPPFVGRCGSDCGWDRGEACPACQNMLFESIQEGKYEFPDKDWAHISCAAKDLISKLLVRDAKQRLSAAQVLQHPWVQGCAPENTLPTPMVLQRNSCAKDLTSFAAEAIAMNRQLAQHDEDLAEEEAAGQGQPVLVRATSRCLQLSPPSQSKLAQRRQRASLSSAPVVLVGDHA

3T3-L1 = experiment: Inhibition of MNK in mouse 3T3-L1 cells assessed as inhibition of eIF4E phosphorylation at 5 uM incubated for 2 hrs by Western blot analysis; type: cell-based
Method in brief: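 Mouse 3T3-L1 cells exposed to compound at 5 μM for 2 h; lysates resolved by SDS-PAGE and immunoblotted for phospho-eIF4E. Reference MNK inhibitor run in parallel at 1 μM.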

MEF [3] = experiment: Inhibition of MNK in MNK2 knockout mouse MEF cells assessed as inhibition of eIF4E phosphorylation at 3 uM incubated for 2 hrs by Western blot analysis; type: cell-based
Method in brief: (§1)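 MEFs lacking MNK1 or MNK2 (wild-type for comparison) treated 2 h at indicated concentrations; lysates immunoblotted for p-eIF4E, which reflects the remaining MNK isoform; quantified from three independent experiments, SEM.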

MEF [4] = experiment: Inhibition of MNK in MNK1 knockout mouse MEF cells assessed as inhibition of eIF4E phosphorylation at 1 uM incubated for 2 hrs by Western blot analysis; type: cell-based; method in brief: as §1
A549 = experiment: Antitumor activity against human A549 cells xenografted in BALB/C nude mouse assessed as T/C ratio at 3 mg/kg, po QD for 14 days; type: functional; conditions: time 14 day
Method in brief: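 A549 xenografts in nude mice; compound given orally once daily at 75 or 150 mg/kg for 14 days, irinotecan reference at 3 mg/kg; tumor growth tracked as T/C ratio (relative tumor proliferation rate); body weight monitored.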

| IC50 [1] | IC50 [2] | Structure (SMILES) | inhibition (3T3-L1) | further results |
| --- | --- | --- | --- | --- |
| 31.1 nM | 21.6 nM | N#Cc1ccc(-c2cnc3sc(-c4ccc(C(=O)NCCCN5CCOCC5)cc4)nn23)cc1 | – | – |
| – | – | O=C(NCCc1ccncc1)c1ccc(-c2nn3cc(-c4ccc(F)cc4)nc3s2)cc1 | inactive | – |
| 21.6 nM | 16.7 nM | N#Cc1ccc(-c2cnc3sc(-c4ccc(C(=O)NCCCO)cc4)nn23)cc1 | – | – |
| – | – | N#Cc1ccc(-c2cn3nc(-c4ccc(C(=O)N5CCCC5)cc4)sc3n2)cc1 | inactive | – |
| 27.8 nM | 20.8 nM | N#Cc1ccc(-c2cnc3sc(-c4ccc(C(=O)N5CCCC5)cc4)nn23)cc1 | – | – |
| 10 nM | 10.4 nM | N#Cc1ccc(-c2cnc3sc(-c4ccc(C(=O)NCCN5CCCC5)cc4)nn23)cc1 | – | – |
| – | – | N#Cc1ccc(-c2cnc3ccc(-c4ccc(C(=O)N5CCOCC5)cc4)cn23)cc1 | – | inhibition (MEF [3]): 50%; inhibition (MEF [4]): Active |
| – | – | CN(C)CC(C)(C)CNC(=O)c1ccc(-c2nn3cc(-c4ccccc4)nc3s2)cc1 | inactive | – |
| 25 nM | 33.4 nM | CN(C)CCNC(=O)c1ccc(-c2nn3c(-c4ccc(C#N)cc4)cnc3s2)cc1 | – | – |
| 42.9 nM | 57.8 nM | N#Cc1ccc(-c2cnc3sc(-c4ccc(C(=O)NCCCCCO)cc4)nn23)cc1 | – | – |
| – | – | CN1CCN(C(=O)c2ccc(-c3nn4cc(-c5ccc(C#N)cc5)nc4s3)cc2)CC1 | inactive | – |
| 13.6 nM | 8.81 nM | N#Cc1ccc(-c2cnc3sc(-c4ccc(C(=O)NCCO)cc4)nn23)cc1 | – | – |
| – | – | CCc1c2c(nc3ccc(OC(=O)N4CCC(N5CCCCC5)CC4)cc13)-c1cc3c(c(=O)n1C2)COC(=O)[C@]3(O)CC [IRINOTECAN] | – | T/C (A549): 0.4 |
| 210 nM | 170 nM | CN1CCN(C(=O)c2ccc(-c3nn4c(-c5ccncc5)cnc4s3)cc2)CC1 | Active | – |
| – | – | O=C(NCCO)c1ccc(-c2nn3cc(-c4ccccc4)nc3s2)cc1 | inactive | – |
| 36.9 nM | 5.33 nM | CC1CCCCN1C(=O)c1ccc(-c2nn3c(-c4ccc(C#N)cc4)cnc3s2)cc1 (configuration not stated) | Active | – |
| – | – | O=C(NCCCN1CCCC1)c1ccc(-c2nn3cc(-c4ccccc4)nc3s2)cc1 | inactive | – |
| 376 nM | 105 nM | COC(=O)c1ccc(-c2cnc3sc(-c4ccc(C(=O)N5CCN(C)CC5)cc4)nn23)cc1 | Active | – |
